Experimental data taken from article PMC5522751 (Bioorganic & medicinal chemistry, 2017).

Legend:
[1] = target: human FAS-TE (Homo sapiens, UniProt P49327); test: Fluorogenic assay for human FAS-TE inhibition; type: biochemical; settings: for reduction (drop) of FAS-TE activity: compared to 21
[2] = target: human 20S proteasome caspase-like (C-L, β1) site (Homo sapiens, UniProt P28072+Q99436); test: Fluorogenic assay for 20S human proteasome inhibition, caspase-like site; type: biochemical
[3] = target: human 20S proteasome trypsin-like (T-L, β2) site (Homo sapiens, UniProt P49720+Q99436); test: Fluorogenic assay for 20S human proteasome inhibition, trypsin-like site; type: biochemical
[4] = target: ChT-L (proteasome beta-5, PSB-5) (Homo sapiens, UniProt P20618+P28074); test: Activity-based in situ competitive labelling against ABPP probe 28, ChT-L; type: cell-based; settings: MCF-7 cells, 30 min preincubation with inhibitor, then 10 µM probe 28 for 30 min
[5] = target: FAS (Homo sapiens, UniProt P49327); test: Activity-based in situ competitive labelling against ABPP probe 28, FAS band; type: cell-based; settings: MCF-7 cells, 30 min preincubation with inhibitor, then 10 µM probe 28 for 30 min
Sequence of FAS (P49327 whole entry): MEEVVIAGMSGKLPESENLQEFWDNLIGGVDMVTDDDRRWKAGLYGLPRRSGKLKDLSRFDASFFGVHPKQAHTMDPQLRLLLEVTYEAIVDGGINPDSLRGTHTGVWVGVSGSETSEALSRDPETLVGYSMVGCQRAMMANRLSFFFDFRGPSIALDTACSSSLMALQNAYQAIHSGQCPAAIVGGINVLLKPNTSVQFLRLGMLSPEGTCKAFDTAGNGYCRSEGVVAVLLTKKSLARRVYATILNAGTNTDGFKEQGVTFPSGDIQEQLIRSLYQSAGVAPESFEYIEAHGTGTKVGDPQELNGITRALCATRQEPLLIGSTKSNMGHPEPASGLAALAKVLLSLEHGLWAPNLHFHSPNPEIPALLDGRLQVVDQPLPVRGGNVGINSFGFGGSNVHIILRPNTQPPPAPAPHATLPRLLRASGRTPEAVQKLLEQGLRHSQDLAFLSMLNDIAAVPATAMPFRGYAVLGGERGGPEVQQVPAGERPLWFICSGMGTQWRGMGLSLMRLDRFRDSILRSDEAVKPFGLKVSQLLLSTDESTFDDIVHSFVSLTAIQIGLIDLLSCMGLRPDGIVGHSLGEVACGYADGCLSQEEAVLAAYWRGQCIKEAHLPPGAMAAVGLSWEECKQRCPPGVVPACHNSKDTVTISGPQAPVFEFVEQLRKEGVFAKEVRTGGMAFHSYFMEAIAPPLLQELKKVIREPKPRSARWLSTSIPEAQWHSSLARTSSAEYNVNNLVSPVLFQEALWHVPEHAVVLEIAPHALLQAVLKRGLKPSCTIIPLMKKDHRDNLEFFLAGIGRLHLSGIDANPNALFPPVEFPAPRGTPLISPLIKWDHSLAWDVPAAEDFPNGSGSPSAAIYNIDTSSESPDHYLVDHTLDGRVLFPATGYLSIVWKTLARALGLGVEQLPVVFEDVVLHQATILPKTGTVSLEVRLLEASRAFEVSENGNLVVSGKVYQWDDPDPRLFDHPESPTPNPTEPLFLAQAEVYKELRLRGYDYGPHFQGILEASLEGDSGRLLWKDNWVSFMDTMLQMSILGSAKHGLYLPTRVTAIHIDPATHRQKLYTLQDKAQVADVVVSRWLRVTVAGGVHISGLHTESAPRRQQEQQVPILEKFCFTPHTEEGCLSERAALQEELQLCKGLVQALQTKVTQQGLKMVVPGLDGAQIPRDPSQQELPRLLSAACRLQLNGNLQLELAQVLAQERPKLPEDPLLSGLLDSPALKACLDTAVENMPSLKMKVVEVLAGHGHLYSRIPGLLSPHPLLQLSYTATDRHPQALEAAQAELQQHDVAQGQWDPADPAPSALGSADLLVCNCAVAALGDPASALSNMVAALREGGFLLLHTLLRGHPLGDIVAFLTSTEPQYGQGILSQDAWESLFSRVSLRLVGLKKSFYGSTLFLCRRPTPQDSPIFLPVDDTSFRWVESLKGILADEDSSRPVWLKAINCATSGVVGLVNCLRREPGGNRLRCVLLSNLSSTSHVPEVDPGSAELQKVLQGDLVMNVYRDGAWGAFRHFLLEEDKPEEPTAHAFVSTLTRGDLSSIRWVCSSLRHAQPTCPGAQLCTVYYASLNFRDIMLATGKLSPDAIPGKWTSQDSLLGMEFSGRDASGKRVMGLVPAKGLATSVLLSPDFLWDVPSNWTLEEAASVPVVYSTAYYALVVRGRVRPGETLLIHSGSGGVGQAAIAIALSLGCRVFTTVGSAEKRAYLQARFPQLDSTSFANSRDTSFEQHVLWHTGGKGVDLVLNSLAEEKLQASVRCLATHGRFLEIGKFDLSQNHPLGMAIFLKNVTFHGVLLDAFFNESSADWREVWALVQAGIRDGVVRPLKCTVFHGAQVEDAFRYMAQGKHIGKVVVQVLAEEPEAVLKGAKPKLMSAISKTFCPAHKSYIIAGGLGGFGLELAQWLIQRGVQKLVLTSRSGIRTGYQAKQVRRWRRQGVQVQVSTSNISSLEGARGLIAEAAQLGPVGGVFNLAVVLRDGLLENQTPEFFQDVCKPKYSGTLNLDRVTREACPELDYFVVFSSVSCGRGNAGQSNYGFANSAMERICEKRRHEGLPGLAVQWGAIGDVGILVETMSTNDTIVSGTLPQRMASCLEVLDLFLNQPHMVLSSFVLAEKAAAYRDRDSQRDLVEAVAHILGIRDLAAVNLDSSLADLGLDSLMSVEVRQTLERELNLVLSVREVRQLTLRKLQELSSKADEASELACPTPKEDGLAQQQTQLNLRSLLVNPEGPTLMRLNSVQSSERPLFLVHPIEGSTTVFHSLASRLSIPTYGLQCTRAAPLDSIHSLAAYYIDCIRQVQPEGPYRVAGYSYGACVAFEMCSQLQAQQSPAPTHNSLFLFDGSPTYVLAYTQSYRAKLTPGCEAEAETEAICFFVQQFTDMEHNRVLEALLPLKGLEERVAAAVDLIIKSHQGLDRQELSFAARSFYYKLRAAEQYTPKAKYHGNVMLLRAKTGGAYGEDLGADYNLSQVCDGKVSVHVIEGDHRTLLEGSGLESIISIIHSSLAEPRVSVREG
How it was run: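 Cells at 80–90% confluency were washed and given serum-free medium with test compound (10–100 µM; 1, 2.5, 5, 10-fold excess over probe) or DMSO, 30 min at 37 °C, 5% CO2. Alkyne probe was added (10 µM final) for 30 min. Soluble lysate (1% NP-40/1% deoxycholate, ~1.0 mg/mL) was clicked to TAMRA-N3 (100 µM; 1 mM CuSO4, 1 mM TCEP, 100 µM TBTA) for 1–1.5 h, RT, dark. Read-out: 10% SDS-PAGE, in-gel fluorescence.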

[6] = target: human 20S proteasome chymotrypsin-like (ChT-L, β5) site (Homo sapiens, UniProt P20618+P28074); test: Fluorogenic assay for 20S human proteasome inhibition, chymotrypsin-like site; type: biochemical; settings: compared to the diastereomeric β-lactone 21

Sequence of human FAS-TE (P49327 2207-2511 limits assumed): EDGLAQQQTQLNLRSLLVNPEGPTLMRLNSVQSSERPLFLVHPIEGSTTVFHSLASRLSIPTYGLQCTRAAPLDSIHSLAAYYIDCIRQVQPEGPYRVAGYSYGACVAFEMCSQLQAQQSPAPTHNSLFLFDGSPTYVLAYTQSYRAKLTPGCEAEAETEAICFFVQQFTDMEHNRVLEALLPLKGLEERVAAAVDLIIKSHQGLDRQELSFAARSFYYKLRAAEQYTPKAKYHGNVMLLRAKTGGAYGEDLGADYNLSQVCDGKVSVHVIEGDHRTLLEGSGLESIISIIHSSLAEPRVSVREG

IC50 [2] [µM]	IC50 [3] [µM]	Structure (SMILES)	other results
> 100	> 100	C#Cc1ccc(COC(=O)[C@H](C)NC(=O)[C@H](CCCCNC(=O)[C@@H]2OC(=O)[C@H]2CCCCCC)NC(=O)OCc2ccccc2)cc1 [compound 28]	reduction (drop) of FAS-TE activity [1]: ~ 2.5 fold
–	> 100	CCCCCC[C@]1(C)C(=O)O[C@H]1C(=O)NCCCC[C@H](NC(=O)[C@H](C)NC(=O)OCc1ccccc1)C(=O)OCc1ccccc1 [compound 25]	excess of inhibitor over probe 28 that resulted in ChT-L signal reduction [4]: not able to compete effectively; excess of inhibitor over probe 28 that resulted in FAS signal reduction [5]: not able to compete effectively
7.93 ± 0.21	> 100	CCCCCC[C@@H]1C(=O)O[C@H]1C(=O)NCCCC[C@@H]1NC(=O)N([C@@H](C)C(=O)OCc2ccccc2)C1=O [compound 22]	–
–	> 100	CCCCCC[C@H]1C(=O)O[C@@H]1C(=O)NCCCC[C@H](NC(=O)CNC(=O)OCc1ccccc1)C(=O)OCc1ccccc1 [compound 24]	–
> 100	> 100	CCCCCCCCCCC[C@@H](C[C@@H]1OC(=O)[C@H]1CCCCCC)OC(=O)[C@H](CC(C)C)NC=O [orlistat, Tetrahydrolipstatin, reference compound]	–
–	> 100	CCCCCC[C@@]1(C)C(=O)O[C@@H]1C(=O)NCCCC[C@H](NC(=O)[C@H](C)NC(=O)OCc1ccccc1)C(=O)OCc1ccccc1 [compound 26]	–
–	> 100	CCCCCC[C@@H]1C(=O)O[C@H]1C(=O)NCCCC[C@H](NC(=O)[C@H](C)NC(=O)OCc1ccccc1)C(=O)OCc1ccccc1 [compound 17]	–
–	> 100	CCCCCC[C@@H]1C(=O)O[C@H]1C(=O)NCCCC[C@H](NC(=O)[C@H](C)NC(=O)c1ccc(Br)cc1)C(=O)OCc1ccccc1 [compound 20]	–
–	> 100	CCCCCC[C@@]1(C)C(=O)O[C@H]1C(=O)NCCCC[C@H](NC(=O)[C@H](C)NC(=O)OCc1ccccc1)C(=O)OCc1ccccc1 [compound 27]	–
–	> 100	CCCCCC[C@@H]1C(=O)O[C@H]1C(=O)NCCCC[C@H](NC(=O)CNC(=O)OCc1ccccc1)C(=O)OCc1ccccc1 [compound 18]	drop in potency against FAS-TE ([1]; relative to derivative 17): ~ 3 fold
> 100	> 100	CCCCCC[C@H]1C(=O)O[C@@H]1C(=O)NCCCC[C@H](NC(=O)OCc1ccccc1)C(=O)N[C@@H](C)C(=O)OCc1ccccc1 [compound 23]	reduction (drop) of FAS-TE activity [1]: ~ 8 fold; reduction of proteasome ChT-L activity [6]: ~ 8 fold
> 100	> 100	CCCCCC[C@@H]1C(=O)O[C@H]1C(=O)NCCCC[C@H](NC(=O)OCc1ccccc1)C(=O)N[C@@H](C)C(=O)OCc1ccccc1 [compound 21]	potency against FAS-TE compared to orlistat ([1]; ratio of IC50 values, more potent than orlistat): 3 X; excess of inhibitor over probe 28 that resulted in ChT-L signal reduction [4]: 2.5 fold; excess of inhibitor over probe 28 that resulted in FAS signal reduction [5]: 10 fold
